From ChEMBL document CHEMBL4043093, “2-Oxo-3, 4-dihydropyrimido[4, 5-d]pyrimidinyl derivatives as new irreversible pan fibroblast growth factor receptor (FGFR) inhibitors” (Eur J Med Chem, 2017)

Columns and labels:
[1] = target: Serine/threonine-protein kinase Nek2 (Homo sapiens) (UniProt P51955); assay: Inhibition of wild-type human partial length NEK2 (M1 to K309 residues) expressed in Escherichia coli BL21 assessed as residual activity at 1000 nM after 30 mins by Kinomescan method relative to control
[2] = target: Receptor-interacting serine/threonine-protein kinase 4 (Homo sapiens) (UniProt P57078); assay: Inhibition of wild-type human partial length RIPK4 (M1 to V303 residues) expressed in HEK293 cells assessed as residual activity at 1000 nM after 30 mins by Kinomescan method relative to control; type: cell-based
[3] = target: Testis-specific serine/threonine-protein kinase 3 (Homo sapiens) (UniProt Q96PN8); assay: Inhibition of wild-type human full length TSSK3 (M1 to T268 residues) expressed in HEK293 cells assessed as residual activity at 1000 nM after 30 mins by Kinomescan method relative to control; type: cell-based
[4] = target: Focal adhesion kinase 1 (Homo sapiens) (UniProt Q05397); assay: Inhibition of wild-type human partial length FAK (D402 to R696 residues) expressed in Escherichia coli BL21 assessed as residual activity at 1000 nM after 30 mins by Kinomescan method relative to control
[5] = target: Phosphorylase b kinase gamma catalytic chain, liver/testis isoform (Homo sapiens) (UniProt P15735); assay: Inhibition of wild-type human partial length PHKG2 (M1 to W300 residues) expressed in Escherichia coli BL21 assessed as residual activity at 1000 nM after 30 mins by Kinomescan method relative to control
[6] = target: Bone morphogenetic protein receptor type-2 (Homo sapiens) (UniProt Q13873); assay: Inhibition of wild-type human partial length BMPR2 (R179 to Q526 residues) expressed in HEK293 cells assessed as residual activity at 1000 nM after 30 mins by Kinomescan method relative to control; type: cell-based
[7] = test system: Tyrosine-protein kinase ABL1 (Homo sapiens), P00519 [Y253F]; assay: Inhibition of human phosphorylated ABL1 Y253F mutant (S229 to K512 residues) expressed in HEK293 cells assessed as residual activity at 1000 nM after 30 mins by Kinomescan method relative to control; type: cell-based
Method in brief: (§1)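 Single-point screen at a fixed 1 µM, run within a 456-kinase DiscoveRx KINOMEscan panel. Each kinase's read-out is Percent Control, i.e. signal relative to a control without compound. Hits were scored by a Percent Control < 35 cut-off, and an S(35) selectivity score was calculated across the non-mutant kinases.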

[8] = target: Calcium/calmodulin-dependent protein kinase kinase 1 (Homo sapiens) (UniProt Q8N5S9); assay: Inhibition of wild-type human partial length CAMKK1 (R65 to E414 residues) expressed in Escherichia coli BL21 assessed as residual activity at 1000 nM after 30 mins by Kinomescan method relative to control
[9] = target: Myosin-IIIb (Homo sapiens) (UniProt Q8WXR4); assay: Inhibition of wild-type human partial length MYO3B (M1 to D357 residues) expressed in Escherichia coli BL21 assessed as residual activity at 1000 nM after 30 mins by Kinomescan method relative to control
[10] = target: Fibroblast growth factor receptor 2 (Homo sapiens, UniProt P21802); assay: Inhibition of human recombinant cytoplasmic His-tagged FGFR2 (403 to 822 residues) expressed in baculovirus using Tyr-4 peptide after 1 hr by FRET-based Z'-Lyte assay
[11] = target: Ephrin type-A receptor 5 (Homo sapiens) (UniProt P54756); assay: Inhibition of wild-type human partial length EPHA5 (T627 to V930 residues) expressed in Escherichia coli BL21 assessed as residual activity at 1000 nM after 30 mins by Kinomescan method relative to control
[12] = target: Calcium/calmodulin-dependent protein kinase type II subunit beta (Homo sapiens) (UniProt Q13554); assay: Inhibition of wild-type human partial length CAMK2B (M1 to Q380 residues) expressed in Escherichia coli BL21 assessed as residual activity at 1000 nM after 30 mins by Kinomescan method relative to control
[13] = target: Myosin light chain kinase family member 4 (Homo sapiens) (UniProt Q86YV6); assay: Inhibition of wild-type human partial length MYLK4 (V79 to S380 residues) expressed in Escherichia coli BL21 assessed as residual activity at 1000 nM after 30 mins by Kinomescan method relative to control
[14] = target: Receptor tyrosine-protein kinase erbB-4 (Homo sapiens) (UniProt Q15303); assay: Inhibition of wild-type human partial length ERBB4 (L690 to K994 residues) expressed in Escherichia coli BL21 assessed as residual activity at 1000 nM after 30 mins by Kinomescan method relative to control
[15] = target: Serine/threonine-protein kinase NLK (Homo sapiens) (UniProt Q9UBE8); assay: Inhibition of wild-type human full length NLK (M13 to E527 residues) expressed in Escherichia coli BL21 assessed as residual activity at 1000 nM after 30 mins by Kinomescan method relative to control
Method in brief: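 Single-concentration screen at 1 µM across a 456-kinase KINOMEscan panel. The read-out is Percent Control for each kinase.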

[16] = target: Serine/threonine-protein kinase TAO1 (Homo sapiens) (UniProt Q7L7X3); assay: Inhibition of wild-type human partial length TAOK1 (M1 to A320 residues) expressed in HEK293 cells assessed as residual activity at 1000 nM after 30 mins by Kinomescan method relative to control; type: cell-based
[17] = target: Mitogen-activated protein kinase 12 (Homo sapiens) (UniProt P53778); assay: Inhibition of wild-type human full length p38-gamma (M1 to L367 residues) expressed in HEK293 cells assessed as residual activity at 1000 nM after 30 mins by Kinomescan method relative to control; type: cell-based
[18] = target: Dual serine/threonine and tyrosine protein kinase (Homo sapiens) (UniProt Q6XUX3); assay: Inhibition of wild-type human full length RIPK5 (M1 to T929 residues) expressed in HEK293 cells assessed as residual activity at 1000 nM after 30 mins by Kinomescan method relative to control; type: cell-based
[19] = target: RAC-beta serine/threonine-protein kinase (Homo sapiens) (UniProt P31751); assay: Inhibition of wild-type human partial length AKT2 expressed in Escherichia coli BL21 assessed as residual activity at 1000 nM after 30 mins by Kinomescan method relative to control
[20] = target: cAMP-dependent protein kinase catalytic subunit beta (Homo sapiens) (UniProt P22694); assay: Inhibition of wild-type human full length PKAC-beta (M1 to F351 residues) expressed in Escherichia coli BL21 assessed as residual activity at 1000 nM after 30 mins by Kinomescan method relative to control
Method in brief: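 Single-concentration screen at 1 µM against a 456-kinase panel (KINOMEscan). Read-out is Percent Control for each kinase. Across the 403 non-mutant kinases, an S(35) selectivity score was derived as the fraction of kinases with Percent Control < 35.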

[21] = test system: Tyrosine-protein kinase ABL1 (Homo sapiens), P00519 [F317L]; assay: Inhibition of human phosphorylated ABL1 F317L mutant (S229 to K512 residues) expressed in HEK293 cells assessed as residual activity at 1000 nM after 30 mins by Kinomescan method relative to control; type: cell-based; method in brief: as §1

Myosin light chain kinase family member 4 (Homo sapiens), sequence (Q86YV6 whole entry, the tested form may be a part): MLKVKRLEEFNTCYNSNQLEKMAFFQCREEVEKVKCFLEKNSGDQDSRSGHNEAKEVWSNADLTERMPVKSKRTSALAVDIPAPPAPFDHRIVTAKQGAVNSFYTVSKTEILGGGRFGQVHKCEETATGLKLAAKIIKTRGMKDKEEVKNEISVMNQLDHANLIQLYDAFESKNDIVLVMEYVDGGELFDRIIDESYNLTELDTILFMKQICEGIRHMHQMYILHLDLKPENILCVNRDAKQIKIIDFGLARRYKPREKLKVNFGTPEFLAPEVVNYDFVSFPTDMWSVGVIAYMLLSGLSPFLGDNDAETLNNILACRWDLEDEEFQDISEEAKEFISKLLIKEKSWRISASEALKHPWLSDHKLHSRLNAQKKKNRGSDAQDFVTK
Mitogen-activated protein kinase 12 (Homo sapiens), sequence (P53778 whole entry, the tested form may be a part): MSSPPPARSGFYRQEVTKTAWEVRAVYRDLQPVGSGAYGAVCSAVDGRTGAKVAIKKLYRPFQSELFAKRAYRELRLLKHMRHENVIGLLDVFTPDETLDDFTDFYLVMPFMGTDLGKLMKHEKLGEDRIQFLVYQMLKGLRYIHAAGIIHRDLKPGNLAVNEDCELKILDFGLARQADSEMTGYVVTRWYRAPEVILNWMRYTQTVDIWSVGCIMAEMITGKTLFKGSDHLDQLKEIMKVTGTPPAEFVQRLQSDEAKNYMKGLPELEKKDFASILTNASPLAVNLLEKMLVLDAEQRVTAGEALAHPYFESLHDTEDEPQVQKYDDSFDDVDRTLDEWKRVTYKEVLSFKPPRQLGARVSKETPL
Bone morphogenetic protein receptor type-2 (Homo sapiens), sequence (Q13873 whole entry, the tested form may be a part): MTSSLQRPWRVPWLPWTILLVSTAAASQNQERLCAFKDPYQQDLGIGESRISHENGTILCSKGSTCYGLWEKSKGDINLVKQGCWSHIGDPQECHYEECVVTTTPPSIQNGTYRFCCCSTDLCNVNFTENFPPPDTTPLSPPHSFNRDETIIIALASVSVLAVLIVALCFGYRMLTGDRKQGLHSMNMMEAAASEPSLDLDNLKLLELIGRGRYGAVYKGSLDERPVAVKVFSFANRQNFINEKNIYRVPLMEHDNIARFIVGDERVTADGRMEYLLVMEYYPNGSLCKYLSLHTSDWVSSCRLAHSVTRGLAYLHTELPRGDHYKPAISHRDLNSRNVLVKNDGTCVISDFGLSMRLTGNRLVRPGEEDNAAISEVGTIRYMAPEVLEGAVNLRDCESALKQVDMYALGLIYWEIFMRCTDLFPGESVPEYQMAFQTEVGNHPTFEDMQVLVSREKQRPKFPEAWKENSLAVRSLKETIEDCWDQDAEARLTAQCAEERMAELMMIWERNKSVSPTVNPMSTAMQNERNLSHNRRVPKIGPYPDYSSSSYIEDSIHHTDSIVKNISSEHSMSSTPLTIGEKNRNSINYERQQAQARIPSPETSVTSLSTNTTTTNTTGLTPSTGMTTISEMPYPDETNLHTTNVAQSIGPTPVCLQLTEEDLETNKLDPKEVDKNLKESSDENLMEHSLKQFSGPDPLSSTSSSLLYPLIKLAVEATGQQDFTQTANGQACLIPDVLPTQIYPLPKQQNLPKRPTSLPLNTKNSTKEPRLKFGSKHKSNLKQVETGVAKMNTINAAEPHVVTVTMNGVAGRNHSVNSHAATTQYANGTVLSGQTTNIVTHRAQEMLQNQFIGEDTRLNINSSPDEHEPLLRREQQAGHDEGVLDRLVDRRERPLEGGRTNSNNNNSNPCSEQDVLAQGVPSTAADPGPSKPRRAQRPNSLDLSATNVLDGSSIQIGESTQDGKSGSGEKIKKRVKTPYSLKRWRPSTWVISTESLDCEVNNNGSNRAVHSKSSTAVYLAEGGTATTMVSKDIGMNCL
Phosphorylase b kinase gamma catalytic chain, liver/testis isoform (Homo sapiens), sequence (P15735 whole entry, the tested form may be a part, canonical isoform): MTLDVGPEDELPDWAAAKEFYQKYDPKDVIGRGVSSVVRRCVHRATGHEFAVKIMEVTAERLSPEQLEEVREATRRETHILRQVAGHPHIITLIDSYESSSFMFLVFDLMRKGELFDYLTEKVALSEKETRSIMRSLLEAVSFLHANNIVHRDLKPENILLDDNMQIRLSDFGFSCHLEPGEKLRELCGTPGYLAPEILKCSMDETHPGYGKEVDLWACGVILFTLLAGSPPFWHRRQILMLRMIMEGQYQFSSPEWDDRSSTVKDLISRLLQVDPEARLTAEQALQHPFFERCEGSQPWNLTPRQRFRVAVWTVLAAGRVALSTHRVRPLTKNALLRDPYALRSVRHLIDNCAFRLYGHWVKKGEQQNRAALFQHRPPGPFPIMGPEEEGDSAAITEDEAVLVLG
Fibroblast growth factor receptor 2, sequence (P21802 whole entry, the tested form may be a part): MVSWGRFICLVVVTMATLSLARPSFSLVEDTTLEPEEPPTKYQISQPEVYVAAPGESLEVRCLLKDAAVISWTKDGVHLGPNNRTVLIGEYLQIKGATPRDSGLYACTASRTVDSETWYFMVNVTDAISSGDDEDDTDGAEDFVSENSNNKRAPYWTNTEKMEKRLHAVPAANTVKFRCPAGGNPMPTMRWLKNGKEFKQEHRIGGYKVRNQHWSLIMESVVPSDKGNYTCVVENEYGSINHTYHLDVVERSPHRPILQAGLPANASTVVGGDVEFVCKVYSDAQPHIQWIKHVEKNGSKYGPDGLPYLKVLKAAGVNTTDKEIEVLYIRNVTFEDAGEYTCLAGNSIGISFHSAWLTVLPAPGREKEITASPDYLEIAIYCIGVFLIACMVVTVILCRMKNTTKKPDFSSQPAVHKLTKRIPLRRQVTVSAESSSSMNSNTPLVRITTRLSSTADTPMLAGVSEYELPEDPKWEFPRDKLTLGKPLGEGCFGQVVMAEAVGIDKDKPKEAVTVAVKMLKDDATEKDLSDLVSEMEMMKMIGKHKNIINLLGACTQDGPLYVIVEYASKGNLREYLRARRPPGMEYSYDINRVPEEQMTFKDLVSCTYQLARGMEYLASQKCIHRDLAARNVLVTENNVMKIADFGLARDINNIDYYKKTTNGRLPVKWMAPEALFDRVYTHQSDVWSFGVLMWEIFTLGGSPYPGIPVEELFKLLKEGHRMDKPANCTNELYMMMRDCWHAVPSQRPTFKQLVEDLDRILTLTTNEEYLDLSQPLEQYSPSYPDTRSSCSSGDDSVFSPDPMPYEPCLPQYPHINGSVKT
Serine/threonine-protein kinase TAO1 (Homo sapiens), sequence (Q7L7X3 whole entry, the tested form may be a part): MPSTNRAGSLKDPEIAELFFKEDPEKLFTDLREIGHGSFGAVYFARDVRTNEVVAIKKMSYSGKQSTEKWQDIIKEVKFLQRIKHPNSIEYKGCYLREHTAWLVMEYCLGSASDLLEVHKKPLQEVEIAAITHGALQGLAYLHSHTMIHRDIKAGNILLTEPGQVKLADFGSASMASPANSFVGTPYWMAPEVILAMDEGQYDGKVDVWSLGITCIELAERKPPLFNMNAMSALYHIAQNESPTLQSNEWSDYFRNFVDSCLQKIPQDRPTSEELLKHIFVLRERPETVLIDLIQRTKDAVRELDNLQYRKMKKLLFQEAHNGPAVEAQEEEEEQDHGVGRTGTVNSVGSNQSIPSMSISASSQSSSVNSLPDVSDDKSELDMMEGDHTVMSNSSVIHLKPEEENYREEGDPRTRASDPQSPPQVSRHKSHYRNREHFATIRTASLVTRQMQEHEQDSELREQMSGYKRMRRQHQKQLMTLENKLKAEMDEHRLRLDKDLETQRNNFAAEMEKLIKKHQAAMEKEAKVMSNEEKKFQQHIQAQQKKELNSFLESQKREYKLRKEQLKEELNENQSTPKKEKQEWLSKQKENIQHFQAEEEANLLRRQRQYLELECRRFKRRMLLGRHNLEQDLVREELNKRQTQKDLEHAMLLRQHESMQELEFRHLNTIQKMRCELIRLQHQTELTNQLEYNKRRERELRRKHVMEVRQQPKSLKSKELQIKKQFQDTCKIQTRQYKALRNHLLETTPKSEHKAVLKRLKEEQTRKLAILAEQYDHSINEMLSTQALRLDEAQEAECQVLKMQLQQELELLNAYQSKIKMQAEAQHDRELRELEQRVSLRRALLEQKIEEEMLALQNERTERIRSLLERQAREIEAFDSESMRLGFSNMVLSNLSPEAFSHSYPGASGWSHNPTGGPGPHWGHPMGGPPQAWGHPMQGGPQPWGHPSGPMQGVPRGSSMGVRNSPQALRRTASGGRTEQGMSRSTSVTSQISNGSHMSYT
Ephrin type-A receptor 5 (Homo sapiens), sequence (P54756 whole entry, the tested form may be a part): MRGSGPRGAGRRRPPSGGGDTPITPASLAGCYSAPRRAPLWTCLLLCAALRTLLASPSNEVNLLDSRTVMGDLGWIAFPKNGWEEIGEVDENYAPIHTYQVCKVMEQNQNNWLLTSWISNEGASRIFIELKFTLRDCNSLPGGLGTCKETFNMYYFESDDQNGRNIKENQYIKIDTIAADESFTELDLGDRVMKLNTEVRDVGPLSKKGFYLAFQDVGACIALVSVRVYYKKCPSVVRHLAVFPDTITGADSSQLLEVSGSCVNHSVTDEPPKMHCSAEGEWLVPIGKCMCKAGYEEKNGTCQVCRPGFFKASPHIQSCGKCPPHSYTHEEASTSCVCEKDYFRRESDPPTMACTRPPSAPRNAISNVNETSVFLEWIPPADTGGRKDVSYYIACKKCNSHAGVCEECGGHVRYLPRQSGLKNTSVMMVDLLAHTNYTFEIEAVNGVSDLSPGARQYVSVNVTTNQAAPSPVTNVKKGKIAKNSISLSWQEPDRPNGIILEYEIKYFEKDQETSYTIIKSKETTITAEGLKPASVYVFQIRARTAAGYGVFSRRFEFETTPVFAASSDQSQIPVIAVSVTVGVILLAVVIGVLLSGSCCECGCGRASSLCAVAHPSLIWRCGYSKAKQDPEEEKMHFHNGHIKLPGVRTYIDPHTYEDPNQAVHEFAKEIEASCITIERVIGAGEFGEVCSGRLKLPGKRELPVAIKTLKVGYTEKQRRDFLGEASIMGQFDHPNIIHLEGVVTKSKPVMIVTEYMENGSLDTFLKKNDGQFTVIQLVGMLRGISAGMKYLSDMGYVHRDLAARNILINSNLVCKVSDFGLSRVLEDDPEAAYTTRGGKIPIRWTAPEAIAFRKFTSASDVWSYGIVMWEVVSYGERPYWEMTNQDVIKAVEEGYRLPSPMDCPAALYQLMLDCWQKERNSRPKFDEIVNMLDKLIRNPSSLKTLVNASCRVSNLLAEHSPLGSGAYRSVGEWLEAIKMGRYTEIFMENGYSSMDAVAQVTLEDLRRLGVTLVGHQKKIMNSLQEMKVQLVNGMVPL

Compound `COc1cc(OC)c(Cl)c(N2Cc3cnc(Nc4ccc(F)cc4)nc3N(C3CCN(C(=O)/C=C/CN(C)C)CC3)C2=O)c1Cl` has an Activity [1] of 53%, an Activity [2] of 100% and an Activity [3] of 100%. For the same compound, the Activity [4] was 78%, the Activity [5] was 98% and the Activity [6] was 96%. The Activity [7] was 38%, the Activity [8] was 93% and the Activity [9] was 100%. For the same compound, the IC50 [10] was 1.45 nM, the Activity [11] was 100% and the Activity [12] was 100%. For the same compound, the Activity [13] was 85%, the Activity [14] was 98% and the Activity [15] was 98%. For the same compound, the Activity [16] was 13%, the Activity [17] was 89% and the Activity [18] was 100%. For the same compound, the Activity [19] was 92%, the Activity [20] was 95% and the Activity [21] was 64%.
